Values after ≈ are worked out from the molar mass of the structure shown. Active and inactive are the calls of the source.
Key:
[1] = test system: Staphylococcus aureus; assay: Bactericidal activity against methicillin-resistant Staphylococcus aureus JCSC 4788 assessed as reduction in bacterial growth at 0.5 to 1 times MIC measured within 8 hrs by time kill assay relative to control; type: functional; parameters: scale not given: the % may be the effect or the level left
In short: (§1)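 Time-kill per CLSI: overnight MRSA JCSC 4788 adjusted in 0.85% NaCl to 10^6–10^7 CFU mL−1 and exposed to 0.5×, 1×, 2× and 4× MIC at 35 °C, vancomycin as comparator. Viable plate counts at 0.5, 2, 4, 8 and 24 h; two independent experiments.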

[2] = Selectivity ratio of IC50 for human SF268 cells to MIC for methicillin-resistant Staphylococcus aureus JCSC 4788; type: toxicity
In short: (§2)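 Ratio of 24 h MTT cytotoxicity IC50 (compound 1.5625–100 μg mL−1, 0.5% DMSO control) to MIC against MRSA JCSC 4788 from CLSI microbroth dilution in MHB; IC50 values expressed as mean ± SD.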

[3] = test system: Staphylococcus aureus; assay: Antibacterial activity against methicillin-resistant Staphylococcus aureus JCSC 4788 by micro dilution susceptibility test; type: functional
In short: (§3)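 Microbroth dilution MIC in Mueller–Hinton broth following CLSI guidelines, vancomycin as positive control; resazurin added as visible growth indicator. Assays run at least in triplicate.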

[4] = test system: SF-268; assay: Cytotoxicity against human SF268 cells by MTT assay; type: cell-based
In short: (§4)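 MTT viability assay after 24 h exposure to compound at 1.5625–100 µg mL⁻¹; control cells received DMSO at 0.5% (highest test-well level); IC50 given as mean ± SD of at least triplicate runs.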

[5] = test system: Staphylococcus aureus; assay: Induction of cytoplasmic membrane hyperpolarization in methicillin-resistant Staphylococcus aureus JCSC 4788 at 4 to 8 times MIC measured up to 9 mins by Disc3(5) staining based fluorescence spectrophotometric method; type: functional, organism-based
In short: (§5)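 Exponential-phase MRSA JCSC 4788 washed and set to OD620 0.1 in 5 mM HEPES pH 7. Cells loaded with 0.4 μM DiSC3(5) plus 100 mM KCl for 20 min at 37 °C with agitation. Compound added at 0.5–8× MIC and fluorescence followed at ex 660/em 670 nm; mean ± SD.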

[6] = test system: Staphylococcus aureus; assay: Antibacterial activity against Staphylococcus aureus ATCC 29213 by micro dilution susceptibility test; type: functional; in short: as §3
[7] = test system: Staphylococcus aureus; assay: Bactericidal activity against methicillin-resistant Staphylococcus aureus JCSC 4788 assessed as reduction in colony forming units at 4 times MIC measured after 4 hrs by time kill assay relative to control; type: functional; parameters: scale not given: the % may be the effect or the level left; in short: as §1
[8] = test system: Staphylococcus aureus; assay: Antibacterial activity against methicillin-resistant Staphylococcus aureus JCSC 3063 by micro dilution susceptibility test; type: functional; in short: as §3
[9] = test system: Staphylococcus aureus; assay: Antibacterial activity against methicillin-resistant Staphylococcus aureus JCSC 4788 at sub-MIC re-passaged at 24 hrs intervals for 20 times by micro dilution susceptibility test; type: functional, organism-based
In short: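 Exponential-phase MRSA JCSC 4788 at 37 °C passaged into fresh MHB containing compound at a sub-inhibitory concentration and re-passaged at 24 h intervals up to at least 20 passages; MIC then redetermined by CLSI microbroth dilution in MHB. Resistance defined as a more than 4-fold increase over the initial MIC.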

[10] = Selectivity ratio of MIC for methicillin-resistant Staphylococcus aureus N315 to MIC for methicillin-resistant Staphylococcus aureus JCSC 4788; type: functional
[11] = test system: Staphylococcus epidermidis; assay: Antibacterial activity against Staphylococcus epidermidis ATCC 12228 by micro dilution susceptibility test; type: functional
In short: (§6)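 Microbroth dilution MIC in Mueller–Hinton broth following CLSI guidelines, with vancomycin as positive control; assays run at least in triplicate.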

[12] = test system: Staphylococcus aureus; assay: Selectivity ratio of MIC for methicillin-resistant Staphylococcus aureus JCSC 2172 to MIC for methicillin-resistant Staphylococcus aureus JCSC 4788; type: functional
[13] = test system: Escherichia coli; assay: Antibacterial activity against Escherichia coli ATCC 8739 by micro dilution susceptibility test; type: functional; in short: as §6
[14] = test system: Enterococcus faecalis; assay: Antibacterial activity against Enterococcus faecalis ATCC 29212 by micro dilution susceptibility test; type: functional; in short: as §6
[15] = test system: Staphylococcus aureus; assay: Induction of cytoplasmic membrane disruption in methicillin-resistant Staphylococcus aureus JCSC 4788 measured after 3 hrs by SYTOX green dye based fluorescence microscopic analysis; type: functional, organism-based
In short: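 MRSA JCSC 4788 suspension (OD620 0.4) treated with compound or vancomycin for 3 h, stained with 3 μM SYTOX Green, fixed on glass slides and viewed by fluorescence microscopy at 485 nm excitation.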

[16] = test system: Staphylococcus aureus; assay: Induction of morphological changes in methicillin-resistant Staphylococcus aureus JCSC 4788 assessed as cytoplasmic membrane disruption at 4 times MIC measured after 3 hrs scanning electron microscopic analysis; type: functional, organism-based
In short: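 Exponential-phase MRSA JCSC 4788 treated at 37 °C and washed. Cells prefixed overnight in 0.1 M phosphate pH 7.2 with 2% glutaraldehyde and 2.5% paraformaldehyde, then post-fixed in 1% OsO4 for 2 h. Samples ethanol-dehydrated, freeze-dried, gold-coated and imaged by SEM.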

[17] = test system: Staphylococcus aureus; assay: Selectivity ratio of MIC for methicillin-resistant Staphylococcus aureus JCSC 3063 to MIC for methicillin-resistant Staphylococcus aureus JCSC 4788; type: functional
[18] = Selectivity ratio of MIC for vancomycin-resistant Enterococcus faecium to MIC for methicillin-resistant Staphylococcus aureus JCSC 4788; type: functional
[19] = test system: Staphylococcus aureus; assay: Bactericidal activity against methicillin-resistant Staphylococcus aureus JCSC 4788 assessed as reduction in colony forming units at 2 times MIC measured after 2 hrs by time kill assay relative to control; type: functional; parameters: scale not given: the % may be the effect or the level left; in short: as §1
[20] = test system: Cutibacterium acnes; assay: Antibacterial activity against Propionicibacterium acnes ATCC 6919 by micro dilution susceptibility test; type: functional
In short: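 Microbroth dilution MIC in Mueller–Hinton broth following CLSI guidelines; […]; resazurin added as visible growth indicator; vancomycin positive control; at least triplicate.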

[21] = test system: Staphylococcus aureus; assay: Selectivity ratio of MIC for methicillin-resistant Staphylococcus aureus NCTC 10442 to MIC for methicillin-resistant Staphylococcus aureus JCSC 4788; type: functional
[22] = test system: Salmonella typhi; assay: Antibacterial activity against Salmonella typhi CMCC 44102 by micro dilution susceptibility test; type: functional, Salmonella enterica subsp. enterica serovar Typhi; settings: Salmonella enterica; in short: as §3
[23] = test system: Staphylococcus aureus; assay: Induction of cytoplasmic membrane depolarization in methicillin-resistant Staphylococcus aureus JCSC 4788 at 0.5 to 2 times MIC measured within 1 min by Disc3(5) staining based fluorescence spectrophotometric method; type: functional, organism-based; in short: as §5
[24] = test system: Staphylococcus aureus; assay: Antibacterial activity against methicillin-resistant Staphylococcus aureus JCSC 4744 by micro dilution susceptibility test; type: functional; in short: as §3
[25] = Selectivity ratio of IC50 for human MCF7 cells to MIC for methicillin-resistant Staphylococcus aureus JCSC 4788; type: toxicity; in short: as §2
[26] = test system: MCF7; assay: Cytotoxicity against human MCF7 cells by MTT assay; type: cell-based; in short: as §4
[27] = test system: Enterococcus faecium; assay: Antibacterial activity against vancomycin-resistant Enterococcus faecium by micro dilution susceptibility test; type: functional; in short: as §3
[28] = test system: Staphylococcus aureus; assay: Selectivity ratio of MIC for methicillin-resistant Staphylococcus aureus JCSC 4469 to MIC for methicillin-resistant Staphylococcus aureus JCSC 4788; type: functional
[29] = test system: RAW264.7; assay: Cytotoxicity against mouse RAW264.7 cells by MTT assay; type: cell-based; in short: as §4
[30] = test system: Staphylococcus aureus; assay: Antibacterial activity against methicillin-resistant Staphylococcus aureus 85/2082 by micro dilution susceptibility test; type: functional; in short: as §3
[31] = test system: Staphylococcus aureus; assay: Induction of cytoplasmic membrane hyperpolarization in methicillin-resistant Staphylococcus aureus JCSC 4788 at 1 to 2 times MIC measured after 2 mins by Disc3(5) staining based fluorescence spectrophotometric method; type: functional, organism-based; in short: as §5

CCCCCCCC(=O)c1c(O)cc(O)c2c1OC1=C(C(=O)C(C)(C)C(=O)C1(C)C)C2CC(C)C (stereo unspecified)
Activity [1]: >90%
Selectivity ratio [2]: 40.6
MIC [3]: 0.25 to 0.5 µg/mL (≈ 0.516 to 1.03 µM)
IC50 [4]: 10.2 µg/mL (≈ 20.9 µM)
Activity [5]: Active
MIC [6]: 0.5 µg/mL (≈ 1.03 µM)
Activity [7]: 99.9%
MIC [8]: 0.25 µg/mL (≈ 0.516 µM)
Activity [9]: Active
Selectivity ratio [10]: 0.5 to 2
MIC [11]: 0.25 µg/mL (≈ 0.516 µM)
Selectivity ratio [12]: 0.5 - 2
MIC [13]: > 32 µg/mL
MIC [14]: 0.25 µg/mL (≈ 0.516 µM)
Activity [15]: Active
Activity [16]: Active
Selectivity ratio [17]: 0.5 - 2
Selectivity ratio [18]: 0.5 to 2
Activity [19]: 99.9%
MIC [20]: 0.25 µg/mL (≈ 0.516 µM)
Selectivity ratio [21]: 0.5 - 2
MIC [22]: > 32 µg/mL
Activity [23]: Active
MIC [24]: 0.125 µg/mL (≈ 0.258 µM)
Selectivity ratio [25]: 39.9
IC50 [26]: 9.98 µg/mL (≈ 20.6 µM)
MIC [27]: 2 µg/mL (≈ 4.13 µM)
Selectivity ratio [28]: 0.5 - 2
IC50 [29]: 5.6 µg/mL (≈ 11.6 µM)
MIC [30]: 0.25 µg/mL (≈ 0.516 µM)
Activity [31]: Active

Reference: ChEMBL document CHEMBL4257543, “Structural optimization and antibacterial evaluation of rhodomyrtosone B analogues against MRSA strains” (Medchemcomm, 2018)
